Seven compounds from ChEMBL document CHEMBL2157970, “New prenylated isoflavonoids as protein tyrosine phosphatase 1B (PTP1B) inhibitors from Erythrina addisoniae” (Bioorg Med Chem, 2012) can be followed below.

For one assay, the system named is MCF7. As to the kind of experiment: Cytotoxicity against human MCF7 cells after 48 hrs by MTT assay. The assay is classed as functional, cell-based. An outline of the steps:
(§1)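 Cells kept in DMEM with 10% heat-inactivated FBS, 4.5 g/L D-glucose, sodium pyruvate and L-glutamine at 37 °C, 5% CO2. Seeded at 1 × 10^4 cells/well, left to adhere 24 h, then exposed 48 h to a range of concentrations at 0.05% (v/v) DMSO final. MTT added for 4 h, absorbance at 550 nm. Viability taken relative to control wells; IC50 from triplicates, mean ± SD.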
In general terms: Tetrazolium dyes change colour on reduction, which living cells bring about.

Assay [1] can be described thus: Cytotoxicity against human MCF7/ADR cells after 48 hrs by MTT assay. The assay is classed as functional, cell-based, NCI/ADR-RES. An outline of the steps: as §1
Assay [2] concerns the target T1, Tyrosine-protein phosphatase non-receptor type 1 (Homo sapiens, UniProt P18031).
T1 sequence (P18031 whole entry): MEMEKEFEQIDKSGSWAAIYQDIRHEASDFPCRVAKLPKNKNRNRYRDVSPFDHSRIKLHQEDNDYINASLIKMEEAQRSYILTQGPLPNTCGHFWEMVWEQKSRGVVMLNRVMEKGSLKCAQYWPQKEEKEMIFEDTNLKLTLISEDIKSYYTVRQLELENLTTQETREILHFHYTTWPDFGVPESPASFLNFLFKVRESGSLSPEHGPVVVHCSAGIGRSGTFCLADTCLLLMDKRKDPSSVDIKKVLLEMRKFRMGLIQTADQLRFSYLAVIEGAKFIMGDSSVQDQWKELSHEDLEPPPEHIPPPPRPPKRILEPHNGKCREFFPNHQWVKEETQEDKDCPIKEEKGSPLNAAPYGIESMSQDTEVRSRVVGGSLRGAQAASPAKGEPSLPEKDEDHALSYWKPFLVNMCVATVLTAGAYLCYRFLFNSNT
As to the kind of experiment: Inhibition of human recombinant PTP1B using p-nitrophenyl phosphate as substrate after 30 mins. The essentials:
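Human recombinant enzyme (0.05–0.1 µg) with 2 mM p-NPP in 50 mM citrate pH 6.0, 0.1 M NaCl, 1 mM EDTA, 1 mM DTT, 37 °C for 30 min. IC50 by regression, mean ± SD of three replicates.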

The subject of assay [3] is MDA-MB-231. As to the kind of experiment: Cytotoxicity against human MDA-MB-231 cells after 48 hrs by MTT assay. The assay is classed as functional, cell-based. The essentials: as §1
A further assay concerns NCI/ADR-RES. Briefly: Ratio of tamoxifen IC50 to compound IC50 for human MCF7/ADR cells. The assay is classed as functional.
In assay [4] the test system is MDA-MB-231. Briefly: Ratio of tamoxifen IC50 to compound IC50 for human MDA-MB-231 cells. The assay is classed as functional.
Setting [5] is: Homo sapiens, MCF7, 48 h, read-out: IC50.
The mark [6] stands for this setting: Homo sapiens, NCI/ADR-RES, 48 h, read-out: IC50.
[7] abbreviates: Homo sapiens, MDA-MB-231, 48 h, read-out: IC50.

Each structure is given as a SMILES string.

Usually IC50 stands for the concentration that inhibits the measured activity by half. `CC(C)=CCc1c2c(c(O)c3c(=O)c(-c4ccc(O)cc4)coc13)CC(C(C)(C)O)O2` (centres undefined) [ECHRENONE B10]: the IC50 in the assay on MCF7 (setting [5]) worked out at 4.32 µM; in assay [1] (setting [6]), 5.76 µM; in assay [2], 24.2 µM; in the assay with MDA-MB-231 [3] (setting [7]) it was 3.97 µM. Besides, the values for the Ratio IC50 in the assay with NCI/ADR-RES and in the assay with MDA-MB-231 [4] were 1.93 and greater than 3, respectively.
Turning to `CC(C)=CCc1cc2c(=O)c(-c3ccc(O)cc3O)coc2c(CC=C(C)C)c1O` [ERYTHRADDISON II], the IC50 came out at 11.4 µM in the assay with MCF7 (setting [5]), 6.75 µM in assay [1] (setting [6]), 17.4 µM in assay [2] and 4.57 µM in the assay with MDA-MB-231 [3] (setting [7]).
On to `COC(c1c2c(c(O)c3c(=O)c(-c4ccc(O)cc4)coc13)C=CC(C)(C)O2)C(O)C(C)(C)O` (centres undefined) [ERYTHRADDISON I], for which the half-maximal inhibitory concentration (IC50) entry with MCF7 (mcf7) was “Not Active”; in assay [1] (nci/adr-res), “Not Active”; in assay [2] it was greater than 30 µM; in the assay with MDA-MB-231 [3] (mda-mb-231) it was “Not Active”.
For `COc1cc2c(cc1[C@H]1COc3cc(O)cc(O)c3C1=O)C=CC(C)(C)O2` [ERYTHRADDISON IV], the IC50 in the assay on MCF7 (setting [5]) came to 11 µM; in assay [1] (setting [6]) it was 6.06 µM; in assay [2], 13.8 µM; in the assay on MDA-MB-231 [3] (setting [7]), 6.34 µM.
For the compound `COc1ccc([C@H]2COc3cc(O)cc(O)c3C2=O)cc1CC=C(C)C` [ERYTHRADDISON III], the IC50 in the assay on MCF7 (setting [5]) was 6.84 µM; in assay [1] (setting [6]), 9.22 µM; in assay [2], 4.6 µM; with MDA-MB-231 [3] (setting [7]), 6.92 µM.
For `CC(C)=CCc1cc(-c2coc3c(CC=C(C)C)c(O)ccc3c2=O)ccc1O` [ERYSUBIN F], the IC50 in assay [2] is 7.8 µM.
Consider `CC/C(=C(\c1ccccc1)c1ccc(OCCN(C)C)cc1)c1ccccc1` [TAMOXIFEN], for which, in the assay with MCF7 (setting [5]), the IC50 was 11.4 µM.
